Measurements reported in ChEMBL document CHEMBL1806433, “Cytotoxicity of aporphines in human colon cancer cell lines HCT-116 and Caco-2: an SAR study” (Bioorg Med Chem Lett, 2011).

Experiments:
HCT-116 [1] = test: Cytotoxicity against human HCT116 cells after 72 hrs by MTS assay; format: functional, cell-based; conditions: HCT-116, 72 h
In short: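 HCT-116 kept in McCoy's 5a with 10% FBS, 1% nonessential amino acids, 2% HEPES and 1% antibiotic at 37 °C, 5% CO2. Seeded at 5000-3,000 cells/well 24 or 48 h before treatment. Serial dilutions in DMSO (<0.5% in medium) applied for 72 h. MTS/phenazine methosulfate added for 3 h, OD490 read versus 0.5% DMSO controls. IC50 given as mean ± S.D. of three experiments.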

Caco-2 [2] = test: Cytotoxicity against human Caco2 cells after 72 hrs by MTS assay; format: functional, cell-based; conditions: Caco-2, 72 h
In short: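 Caco-2 grown in EMEM with 10% FBS, 1% nonessential amino acids, 1% L-glutamine and 1% antibiotic at 37 °C, 5% CO2. Cells plated at 5000-3,000/well 24 or 48 h before dosing. Serially diluted samples in DMSO (<0.5% in medium) for 72 h. Then MTS plus phenazine methosulfate for 3 h at 37 °C, OD490 read against 0.5% DMSO controls. IC50 reported as mean ± S.D. of three experiments.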

[3] = Cytotoxicity against human CCD-18Co cells after 72 hrs by MTS assay; format: cell-based
In short: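 72 h exposure to serially diluted samples in DMSO (<0.5% in medium), with 0.5% DMSO controls in parallel. MTS reagent with phenazine methosulfate then added for 3 h at 37 °C. Absorbance at 490 nm gives cell number relative to controls. IC50 is the concentration giving 50% growth inhibition, reported as mean ± S.D. of three separate experiments.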

HCT-116 [4] = test: Ratio of etoposide IC50 to compound IC50 for human HCT116 cells; format: functional
Caco-2 [5] = test: Ratio of etoposide IC50 to compound IC50 for human Caco2 cells; format: functional

For `CCCCCOc1c(OC)cc2c3c1-c1cc4c(cc1C[C@@H]3N(C)CC2)OCO4`, the IC50 (HCT-116 [1]) was 46.3 µM, the IC50 (Caco-2 [2]) was 35.3 µM and the IC50 [3] was 73.4 µM.

`COc1cc2c(c(-c3ccc4c(c3)OCO4)c1OC)[C@H](C)N(C)CC2` showed an IC50 (HCT-116 [1]) of 195 µM and an IC50 (Caco-2 [2]) of 190 µM.

`COc1cc2c(cc1OC)[C@H](Cc1ccc3c(c1)OCO3)N(C)CC2` gave an IC50 (HCT-116 [1]) of 191 µM and an IC50 (Caco-2 [2]) of 191 µM.

For `COc1c(Br)c2c3c(c1OC)-c1cc4c(cc1C[C@@H]3N(C)CC2)OCO4`, the IC50 (HCT-116 [1]) was 100 µM, the IC50 (Caco-2 [2]) was 101 µM and the IC50 [3] was 181 µM.

In the case of `CCOC(=O)N1CCc2cc(OC)c(OC)c3c2[C@@H]1Cc1cc2c(cc1-3)OCO2`, the IC50 (HCT-116 [1]) is reported as 81.4 µM, the IC50 (Caco-2 [2]) is reported as 83.2 µM and the IC50 [3] is reported as 112 µM.

Work on `COc1cc2c3c(c1OC(=O)c1ccccc1)-c1cc4c(cc1C[C@@H]3N(C)CC2)OCO4` yielded an IC50 (HCT-116 [1]) of 25.2 µM, an IC50 (Caco-2 [2]) of 25.9 µM and an IC50 [3] of 45.1 µM.

Work on `COc1cc([C@@H]2c3cc4c(cc3[C@@H](O[C@@H]3O[C@@H]5CO[C@@H](C)O[C@H]5[C@H](O)[C@H]3O)[C@H]3COC(=O)[C@H]23)OCO4)cc(OC)c1O` [ETOPOSIDE] yielded an IC50 (HCT-116 [1]) of 25.5 µM, an IC50 (Caco-2 [2]) of 18.6 µM and an IC50 [3] of 44.4 µM.

Work on `CCC(CC)COc1c(OC)cc2c3c1-c1cc4c(cc1C[C@@H]3N(C)CC2)OCO4` yielded an IC50 (HCT-116 [1]) of 26.6 µM, an IC50 (Caco-2 [2]) of 22.8 µM and an IC50 [3] of 50.7 µM.

Work on `CCOC(=O)N1CCc2cc(OC)c(OCc3ccccc3)c3c2[C@@H]1Cc1cc2c(cc1-3)OCO2` yielded an IC50 (HCT-116 [1]) of 93.3 µM, an IC50 (Caco-2 [2]) of 99.8 µM and an IC50 [3] of 110 µM.

For `COc1cc2c3c(c1OC)-c1cc4c(cc1C[C@@H]3N(C(C)=O)CC2)OCO4`, the IC50 (HCT-116 [1]) was 186 µM, the IC50 (Caco-2 [2]) was 160 µM and the IC50 [3] was 188 µM.

For `CCOC(=O)N1CCc2cc(OC)c(O)c3c2[C@@H]1Cc1cc2c(cc1-3)OCO2`, the IC50 (HCT-116 [1]) was 72.7 µM, the IC50 (Caco-2 [2]) was 71.7 µM and the IC50 [3] was 128 µM.

Compound `CCOC(=O)N1CCc2cc(OC)c(OCC)c3c2[C@@H]1Cc1cc2c(cc1-3)OCO2` has an IC50 (HCT-116 [1]) of 73.3 µM, an IC50 (Caco-2 [2]) of 73.5 µM and an IC50 [3] of 134 µM.

`COc1cc2c3c(c1O)-c1cc4c(cc1C[C@@H]3N(C)CC2)OCO4` [DOMESTICINE] gave an IC50 (HCT-116 [1]) of 73.3 µM, an IC50 (Caco-2 [2]) of 73.5 µM and an IC50 [3] of 134 µM. The “Ratio IC50” value (HCT-116 [4]) was 3 and the “Ratio IC50” value (Caco-2 [5]) was 4.

In the case of `COc1cc2c3c(c1OC)-c1cc4c(cc1CC3N(C)CC2)OCO4` (centres undefined) [NANTENINE], the IC50 (HCT-116 [1]) is reported as 38.3 µM, the IC50 (Caco-2 [2]) is reported as 36.2 µM and the IC50 [3] is reported as 56.5 µM.

Work on `COc1cc2c3c(c1OC)-c1cc4c(cc1C[C@@H]3N(S(C)(=O)=O)CC2)OCO4` yielded an IC50 (HCT-116 [1]) of 196 µM and an IC50 (Caco-2 [2]) of 196 µM.
